According to ChEMBL document CHEMBL1125649, “Synthesis and antitumor activity of structural analogues of the epipodophyllotoxins” (J Med Chem, 1991):
In brackets after ≈: the same amount, converted by molar mass.

Columns and labels:
Assay type in all cases: functional, cell-based
A549 = experiment: Growth inhibition of A549 (human lung carcinoma) cell line.
Summary of the method: (§1)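 Cells from ATCC, grown in RPMI 1640 with 10% fetal calf serum. Compounds dissolved in DMSO, diluted in Earle's balanced salt solution then medium, 2-fold serial dilutions, each in triplicate versus triplicate drug-free controls. 2.5 × 10^3 cells per well, 72 h at 37 °C, 5% CO2. MTT added for 90 min, DMSO solubilization, absorbance at 570 nm. IC50 = 50% absorbance reduction versus control, by linear regression of dose-response curves.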

HT-29 = experiment: Growth inhibition of HT-29 (human colon adenocarcinoma) cell line.; summary of the method: as §1
P388 = experiment: Growth inhibition of P388-D1 (murine leukemia) cell line.; conditions: Mus musculus; summary of the method: as §1

Compound | IC50 (A549) | IC50 (HT-29) | IC50 (P388)
COC(=O)[C@@]12CCO[C@@H]1c1cc3c(cc1[C@H]2c1cc(OC)c(OC)c(OC)c1)OCO3 | 11.9 µg/mL (≈ 27.8 µM) | 17.4 µg/mL (≈ 40.6 µM) | 5.7 µg/mL (≈ 13.3 µM)
COc1cc([C@H]2C[C@@H](OC3CCCCC3)c3cc4c(cc32)OCO4)cc(OC)c1O | 12 µg/mL (≈ 29.1 µM) | 10.3 µg/mL (≈ 25 µM) | 7.9 µg/mL (≈ 19.2 µM)
COc1cc([C@@H]2c3cc4c(cc3[C@H](O)[C@@]23CCOC3=O)OCO4)cc(OC)c1OC | 5.1 µg/mL (≈ 12.3 µM) | 5.3 µg/mL (≈ 12.8 µM) | 2.5 µg/mL (≈ 6.03 µM)
COc1cc([C@H]2C[C@@H](OC)c3cc4c(cc32)OCO4)cc(OC)c1O | 1.1 µg/mL (≈ 3.19 µM) | 3.2 µg/mL (≈ 9.29 µM) | 0.57 µg/mL (≈ 1.66 µM)
COc1cc([C@@H]2c3cc4c(cc3[C@]3(CO)COC(=O)[C@H]23)OCO4)cc(OC)c1O | 12.5 µg/mL (≈ 31.2 µM) | 12.2 µg/mL (≈ 30.5 µM) | 8 µg/mL (≈ 20 µM)
COc1cc([C@H]2C[C@@H](O)c3cc4c(cc32)OCO4)cc(OC)c1O | 0.76 µg/mL (≈ 2.3 µM) | 2.1 µg/mL (≈ 6.36 µM) | 0.53 µg/mL (≈ 1.6 µM)
COc1cc([C@@H]2c3cc4c(cc3[C@]3(CO)COC(=O)[C@H]23)OCO4)cc(OC)c1OC | 1.2 µg/mL (≈ 2.9 µM) | 1.2 µg/mL (≈ 2.9 µM) | 0.59 µg/mL (≈ 1.42 µM)
COc1cc([C@@H]2c3cc4c(cc3[C@@H](O)[C@@]23CCOC3=O)OCO4)cc(OC)c1O | 48.2 µg/mL (≈ 120 µM) | > 50 µg/mL | 16.8 µg/mL (≈ 42 µM)
COc1cc([C@H]2C[C@@H](O)c3cc4c(cc32)OCO4)cc(OC)c1OC | 0.038 µg/mL (≈ 0.11 µM) | 0.032 µg/mL (≈ 0.0929 µM) | 0.014 µg/mL (≈ 0.0407 µM)
COc1cc(C2CC(=O)c3cc4c(cc32)OCO4)cc(OC)c1O (stereo not given) | 19.4 µg/mL (≈ 59.1 µM) | 19.2 µg/mL (≈ 58.5 µM) | 1.7 µg/mL (≈ 5.18 µM)
COc1cc([C@H]2C[C@H](OC3CCCCC3)c3cc4c(cc32)OCO4)cc(OC)c1O | 9.7 µg/mL (≈ 23.5 µM) | 8.6 µg/mL (≈ 20.8 µM) | 6.6 µg/mL (≈ 16 µM)
COc1cc([C@H]2C[C@H](OC)c3cc4c(cc32)OCO4)cc(OC)c1O | 46.9 µg/mL (≈ 136 µM) | 41.5 µg/mL (≈ 121 µM) | 8.1 µg/mL (≈ 23.5 µM)
COC(=O)[C@@]12CCO[C@@H]1c1cc3c(cc1[C@H]2c1cc(OC)c(O)c(OC)c1)OCO3 | > 50 µg/mL | > 50 µg/mL | 43 µg/mL (≈ 104 µM)
COc1cc([C@H]2C[C@H](O)c3cc4c(cc32)OCO4)cc(OC)c1O | 9.9 µg/mL (≈ 30 µM) | 12 µg/mL (≈ 36.3 µM) | 4.2 µg/mL (≈ 12.7 µM)
COc1cc([C@@H]2c3cc4c(cc3[C@H](O)[C@@]23CCOC3=O)OCO4)cc(OC)c1O | > 50 µg/mL | > 50 µg/mL | > 50 µg/mL
COc1cc(C2CC(=O)c3cc4c(cc32)OCO4)cc(OC)c1OC (stereo not given) | 2.9 µg/mL (≈ 8.47 µM) | 2.9 µg/mL (≈ 8.47 µM) | 1.1 µg/mL (≈ 3.21 µM)
COc1cc([C@H]2C[C@H](OC(C)(C)C)c3cc4c(cc32)OCO4)cc(OC)c1O | 31.3 µg/mL (≈ 81 µM) | 28.8 µg/mL (≈ 74.5 µM) | 7.1 µg/mL (≈ 18.4 µM)
COc1cccc2c1C(=O)c1c(O)c3c(c(O)c1C2=O)C[C@@](O)(C(=O)CO)C[C@@H]3O[C@H]1C[C@H](N)[C@H](O)[C@H](C)O1 [DOXORUBICIN] | 0.053 µg/mL (≈ 0.0975 µM) | 0.11 µg/mL (≈ 0.202 µM) | 0.017 µg/mL (≈ 0.0313 µM)
COc1cc([C@@H]2c3cc4c(cc3[C@@H](O[C@@H]3O[C@@H]5CO[C@@H](C)O[C@H]5[C@H](O)[C@H]3O)[C@H]3COC(=O)[C@H]23)OCO4)cc(OC)c1O [ETOPOSIDE] | 1.03 µg/mL (≈ 1.75 µM) | 1.7 µg/mL (≈ 2.89 µM) | 0.063 µg/mL (≈ 0.107 µM)
COc1cc([C@@H]2c3cc4c(cc3[C@H](O)[C@H]3COC(=O)[C@H]23)OCO4)cc(OC)c1OC [PODOFILOX] | 0.0043 µg/mL (≈ 0.0104 µM) | 0.0043 µg/mL (≈ 0.0104 µM) | 0.0013 µg/mL (≈ 0.00314 µM)
